This note sets out measurements from ChEMBL document CHEMBL4396869, “Design and Synthesis of Selective Phosphodiesterase 4D (PDE4D) Allosteric Inhibitors for the Treatment of Fragile X Syndrome and Other Brain Disorders” (J Med Chem, 2019).

Data set [1] is filed under the species Homo sapiens. Description: Selectivity ratio of IC50 for recombinant human wild-type His6-tagged PDE4D7 UCR1 domain (S129 residues) expressed in baculovirus infected Sf9 insect cells to IC50 for recombinant human His6-tagged PDE4D7 UCR1 S129D mutant expressed in baculovirus infected Sf9 insect cells.
A short description of data set [2]: Inhibition of recombinant human wild-type His6-tagged PDE4D7 UCR1 domain (S129 residues) expressed in baculovirus infected Sf9 insect cells using cAMP as substrate preincubated for 5 to 10 mins followed by substrate addition and measured for 10 mins by yeast myokinase/pyruvate kinase/lactate dehydrogenase-coupled fluorescence assay.
The species named for data set [3] is Homo sapiens. Description: Selectivity ratio of IC50 for recombinant human His6-tagged PDE4B1 UCR1 S133D mutant expressed in baculovirus infected Sf9 insect cells to IC50 for recombinant human His6-tagged PDE4D7 UCR1 S129D mutant expressed in baculovirus infected Sf9 insect cells.
Data set [4] has as its target 3',5'-cyclic-AMP phosphodiesterase 4B (Homo sapiens, UniProt Q07343, S133D). Description: Inhibition of recombinant human His6-tagged PDE4B1 UCR1 S133D mutant expressed in baculovirus infected Sf9 insect cells using cAMP as substrate preincubated for 5 to 10 mins followed by substrate addition and measured for 10 mins by yeast myokinase/pyruvate kinase/lactate dehydrogenase-coupled fluorescence assay.

Data set [5] in a line: Inhibition of recombinant human His6-tagged PDE4D7 UCR1 S129D mutant expressed in baculovirus infected Sf9 insect cells using cAMP as substrate preincubated for 5 to 10 mins followed by substrate addition and measured for 10 mins by yeast myokinase/pyruvate kinase/lactate dehydrogenase-coupled fluorescence assay.
Data set [6] relates to Mus musculus. Description: Memory enhancement effect in ICR mouse assessed as improvement in novel object discrimination at 0.1 mg/kg, ip […] measured for 5 mins by open field test. The class given is functional, organism-based. In outline:
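Male ICR mice (25–30 g) in open field box; habituation 10 min day 1, training with two identical objects 5 min day 2, test with familiar and novel object 5 min day 3 (24 h delay). Exploration times recorded; discrimination index d2 = (b − a)/(a + b). Oral dosing in 5% DMSO, 5% Solutol in PBS; rolipram given parenterally.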

The subject of data set [7] is Mus musculus. Description: Induction of emesis in ICR mouse assessed as reduction in ketamine/xylazine-induced duration of anesthesia at 0.1 mg/kg, ip pretreated for 15 mins followed by ketamine/xylazine addition. In kind it is organism-based. The note with it: in vivo. An outline of the steps: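 Male ICR mice, 25–30 g. Test agents given by oral gavage in 5% DMSO, 5% Solutol in PBS, or rolipram IP; ketamine (80 mg/kg) plus xylazine (10 mg/kg) IP given 30 min after PO or 15 min after IP dosing. Endpoint: time from loss to return of righting reflex.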

Data set [8] relates to Mus musculus. Description: Memory enhancement effect in ICR mouse assessed as improvement in novel object discrimination at 3 to 30 mg/kg, po administered via gavage measured for 5 mins by open field test. The class given is functional, organism-based. In outline:
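Male ICR mice (25–30 g), dosed by oral gavage in 5% DMSO, 5% Solutol in PBS. Three phases in an open field box: 10 min habituation on day 1, 5 min training with identical objects on day 2, 5 min test with familiar and novel objects on day 3 (24 h delay). Exploration times recorded; discrimination index d2 = (b − a)/(a + b).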

A short description of data set [9]: Stability in mouse liver microsomes assessed as parent compound remaining at 1 uM measured after 30 mins by LC-MS/MS analysis. The note with it: read-out: Stability. In kind it is ADME, Microsome. In outline:
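Liver microsome stability run by a contract lab using standard protocols. Parent compound remaining measured after 30 min incubation.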

The nature of data set [10]: Protein binding in human plasma. The class given is ADME, cell-free.
Data set [11] is described as follows: Protein binding in dog plasma. In kind it is ADME, cell-free, Canis lupus familiaris. The note with it: read-out: PPB.
A short description of data set [12]: Protein binding in rat plasma. In kind it is ADME, cell-free. The note with it: read-out: PPB.
Data set [13] is described as follows: Protein binding in mouse plasma. The class given is ADME, cell-free. The note with it: read-out: PPB.
For data set [14], the target named is Cytochrome P450 3A4 (Homo sapiens, UniProt P08684). Description: Inhibition of CYP3A4 (unknown origin) by fluorescence-based assay. The class given is ADME. In outline: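 CYP inhibition run with a fluorescent substrate by a contract laboratory under standard protocols; IC50 reported.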
Cytochrome P450 3A4, sequence (P08684 whole entry): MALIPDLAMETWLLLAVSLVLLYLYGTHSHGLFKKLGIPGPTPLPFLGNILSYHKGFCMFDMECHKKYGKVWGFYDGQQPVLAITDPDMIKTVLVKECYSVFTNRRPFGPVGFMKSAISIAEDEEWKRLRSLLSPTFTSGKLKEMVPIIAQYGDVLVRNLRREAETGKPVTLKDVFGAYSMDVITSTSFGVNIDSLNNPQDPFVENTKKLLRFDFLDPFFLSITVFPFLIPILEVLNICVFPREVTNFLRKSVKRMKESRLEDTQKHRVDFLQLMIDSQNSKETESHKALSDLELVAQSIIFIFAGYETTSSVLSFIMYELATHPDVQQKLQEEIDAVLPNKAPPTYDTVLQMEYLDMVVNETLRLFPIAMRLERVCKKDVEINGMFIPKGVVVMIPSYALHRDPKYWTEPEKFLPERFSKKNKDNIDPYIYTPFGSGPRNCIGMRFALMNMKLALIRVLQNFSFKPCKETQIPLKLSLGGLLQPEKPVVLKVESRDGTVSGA
Data set [15] can be described thus: Inhibition of recombinant human His6-tagged PDE4D7 UCR1 S129D mutant expressed in baculovirus infected Sf9 insect cells using cAMP as substrate preincubated for 5 to 10 mins followed by substrate addition and measured for 10 mins by yeast myokinase/pyruvate kinase/lactate dehydrogenase-coupled fluorescence assay relative to control.
A short description of data set [16]: Aqueous kinetic solubility of the compound in pH 7.4 PBS buffer at 100 uM measured after 1 hr. The class given is physicochemical. The note with it: pH 7.4, 1 h.

Active and inactive are the calls of the source. No cut-off for these calls is given here.

3',5'-cyclic-AMP phosphodiesterase 4B, sequence (Q07343 whole entry S133D): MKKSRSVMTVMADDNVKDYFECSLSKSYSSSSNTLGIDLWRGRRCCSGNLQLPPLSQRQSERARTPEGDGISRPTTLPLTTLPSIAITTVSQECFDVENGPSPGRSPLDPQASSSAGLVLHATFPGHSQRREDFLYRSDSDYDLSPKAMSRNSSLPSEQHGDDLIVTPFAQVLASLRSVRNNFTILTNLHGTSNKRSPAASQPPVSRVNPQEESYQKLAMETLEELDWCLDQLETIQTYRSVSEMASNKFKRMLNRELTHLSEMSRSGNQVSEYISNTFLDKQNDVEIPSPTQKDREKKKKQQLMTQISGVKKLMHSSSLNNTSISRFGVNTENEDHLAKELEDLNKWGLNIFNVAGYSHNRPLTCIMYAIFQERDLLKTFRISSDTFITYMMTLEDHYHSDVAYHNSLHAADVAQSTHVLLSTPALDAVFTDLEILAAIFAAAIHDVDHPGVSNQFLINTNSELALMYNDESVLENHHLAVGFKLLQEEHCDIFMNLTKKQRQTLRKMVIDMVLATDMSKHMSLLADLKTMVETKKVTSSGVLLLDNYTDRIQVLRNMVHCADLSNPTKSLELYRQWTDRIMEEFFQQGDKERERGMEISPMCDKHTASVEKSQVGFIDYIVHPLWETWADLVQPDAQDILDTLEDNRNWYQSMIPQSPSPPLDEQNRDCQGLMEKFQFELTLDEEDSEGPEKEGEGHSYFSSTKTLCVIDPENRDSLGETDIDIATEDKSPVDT

`CCc1nc(Nc2ccc(CCO)cc2)nc(-c2cccc(Cl)c2)n1`: the Ratio IC50 in data set [1] was 204; in [3], 48. Also, the half-maximal inhibitory concentration (IC50) (as a rule, the concentration at which inhibition is half-maximal) came to 102 nM in data set [2], 24 nM in [4] and 0.5 nM in data set [5].
For the compound `CCc1nc(Nc2ccc(CO)cc2)nc(-c2cccc(Cl)c2)n1`, the 50% inhibitory concentration (IC50) in [2] was 351 nM; in data set [4] it was 105 nM; in data set [5], 12 nM.
For `CCc1cc(Cc2ccc(CCO)cc2)nc(-c2cccc(Cl)c2)n1`, the IC50 in data set [2] is 534 nM; in data set [4] it was 584 nM; in data set [5], 2 nM.
Regarding `OCCc1ccc(Nc2cc(-c3cccc(Cl)c3)nc3c2CCC3)cc1`, the Ratio IC50 was determined as 226 in data set [1] and 60 in data set [3]. In addition, the values for the half-inhibitory concentration (IC50) in [2], in data set [4] and in [5] were 2110 nM, 562 nM and 9 nM, respectively.
Turning to `CCc1nc(Nc2ccc(CC(=O)O)cc2)nc(-c2cccc(Cl)c2)n1`, the Ratio IC50 in [1] turned out to be 6; in data set [3], 1. The IC50 in data set [2] stood at 4040 nM; in [4], 781 nM; in data set [5], 681 nM.
As for `CCc1cc(Oc2ccc(CCO)cc2)nc(-c2cccc(Cl)c2)n1`, the half-maximal inhibitory concentration (IC50) was determined as 251 nM in [2], 58 nM in [4] and 1.8 nM in [5].
In the case of `OCCc1cccc(Nc2cc(-c3cccc(Cl)c3)nc3c2CCC3)c1`, the IC50 was found to be 6320 nM in data set [2], 1420 nM in [4] and 226 nM in data set [5].
The like results for `NC(=O)CCc1ccc(Nc2cc(-c3cccc(Cl)c3)nc3c2CCC3)cc1` were, in that order, 1280 nM, 166 nM and 35 nM.
As for `CCc1nc(Nc2ccc(C(C)C(=O)O)cc2)nc(-c2cccc(Cl)c2)n1` (stereo not drawn), the IC50 in [2] is over 10000 nM; in data set [4], 1090 nM; in [5], 96 nM. In data set [3], the Ratio IC50 turned out to be 11.
With `CN(C)C(=O)Cc1ccc(Nc2cc(-c3cccc(Cl)c3)nc3c2CCC3)cc1`, the IC50 is 914 nM in data set [2], 356 nM in [4] and 51 nM in data set [5].
Regarding `CN(c1ccc(CC(N)=O)cc1)c1cc(-c2cccc(Cl)c2)nc2c1CCC2`, the figures for the concentration for half-maximal inhibition (IC50) in data set [4] and in data set [5] were 3290 nM and 733 nM, respectively.
With `CCc1cc(Nc2ccc(CC(N)=O)cc2)nc(-c2cccc(Cl)c2)n1`, the Ratio IC50 came out at 56 in data set [1] and 17 in data set [3]. Moreover, the results for the IC50 in [2], in data set [4] and in data set [5] were 146 nM, 43 nM and 2.6 nM, respectively.
Consider `CNC(=O)Cc1ccc(Nc2cc(-c3cccc(Cl)c3)nc3c2CCC3)cc1`, for which the half-maximal inhibitory concentration (IC50) in data set [2] stood at 1990 nM; in data set [4], 98 nM; in [5] it was 133 nM.
Turning to `CCc1cc(Oc2ccc(CC(N)=O)cc2)nc(-c2cccc(Cl)c2)n1`, the figures for the IC50 in [2], in data set [4] and in [5] were 2430 nM, 953 nM and 35 nM, respectively.
Take `O=C(O)Cc1ccc(Nc2cc(-c3cccc(Cl)c3)nc3c2CCC3)cc1`: in data set [3], the Ratio IC50 was determined as 1. Moreover, the figures for the half-inhibitory concentration (IC50) in data set [4] and in [5] were 1640 nM and 1160 nM, respectively.
As to `CCc1cc(Nc2ccc(CCO)cc2)nc(-c2cccc(Cl)c2)n1`, the 50% inhibitory concentration (IC50) in data set [2] amounted to 149 nM; in data set [4], 57 nM; in data set [5], 1.1 nM.
Consider `COc1ccc(C2CNC(=O)C2)cc1OC1CCCC1` (stereo not drawn) [ROLIPRAM], for which, in data set [6], the outcome was Active. Besides, the Activity result in data set [7] is given as “Toxic”.
On to `CCc1nc(Nc2ccc(C(=O)O)cc2)nc(-c2cccc(Cl)c2)n1`, for which the Ratio IC50 is 2 in data set [1] and 1 in data set [3]. For the same compound, the IC50 in data set [2] came to 482 nM; in data set [4], 241 nM; in data set [5] it was 213 nM.
Turning to `NC(=O)Cc1ccc(Cc2cc(-c3cccc(Cl)c3)nc3c2CCC3)cc1`, the IC50 in [2] worked out at 810 nM; in data set [4], 137 nM; in [5] it was 8.6 nM.
The like results for `CCc1nc(Nc2ccc(CCCO)cc2)nc(-c2cccc(Cl)c2)n1` were, in that order, 27 nM, 11 nM and 0.2 nM.
Regarding `CCc1cc(Cc2ccc(CC(=O)NCCO)cc2)nc(-c2cccc(Cl)c2)n1`, the IC50 in data set [2] came out at 885 nM; in data set [4], 128 nM; in data set [5], 0.8 nM; in data set [14], 3100 nM. Also, the result in data set [8] was Active. For the same compound, the remaining at 0.5 h, 1 µM in data set [9] worked out at 36%. In data set [10], this compound had a PPB of 99.6 to 99.8%. Also, the fraction unbound in [11], in data set [12] and in data set [13] was 0.002 to 0.004 throughout. The Imax in [15] worked out at 88%. For the same compound, the Kinetic_solubility in [16] came to 29 µM.
With `NC(=O)Cc1ccc(S(=O)(=O)c2cc(-c3cccc(Cl)c3)nc3c2CCC3)cc1`, the IC50 in data set [4] stood at 3830 nM; in data set [5], 475 nM.
For the compound `CCc1nc(Nc2ccc(CC(N)=O)cc2)nc(-c2cccc(Cl)c2)n1`, the Ratio IC50 in data set [1] was 41; in [3], 10. For the same compound, the IC50 in data set [2] amounted to 203 nM; in data set [4] it was 48 nM; in data set [5] it was 5 nM.
The like results for `CCc1nc(Nc2ccc(C(N)=O)cc2)nc(-c2cccc(Cl)c2)n1` were, in that order, 11, 2, 252 nM, 44 nM and 22 nM.
The like results for `NC(=O)Cc1ccc(Nc2cc(-c3cccc(Cl)c3)nc3c2CCC3)cc1` were, in that order, 40, 3, 1660 nM, 136 nM and 42.1 nM.
